Source: PubChem BioAssay
Sampled rows, rich in hits. Any-hit rate of the full collection: about 2.9%.
ABHD4 inh = inhibitors of mouse ABHD4 | Q8VD66 | purified mABHD4, FP-Rh probe fluorescence polarization | inhibition, % at 8.92 µM | 370,000 tested, 0.54% active;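 active means inhibition exceeding the mean over every tested compound plus 3 SD, cut at about 30% in these data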;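 further: 0% = plate median of compound wells and 100% = S159A mutant with DMSO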
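Test system: mABHD4 protein | Buffer or medium: HEPES pH 7.0 buffer, 150 mM NaCl, 0.01% Pluronic F-127 | Probe or stimulus: FP-Rh fluorescent activity-based probe, added after compound pre-incubation | Timing: Pre-incubation 45 min, probe exposure 60 min, at 25 °C | Technique: Fluorescence polarization, excitation 525 nm, emission 598 nm, BODIPY TMR filters | Repeats: Single well per compound (singlicate)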
ATG4B inh = ATG4B (human) cysteine protease inhibition | Q9Y4P1 | ATG4B cleavage of LC3-PLA2, NBD-HPC fluorescence, 1 h | inhibition, % at 8.33 µM | 340,000 tested, 0.51% active | AID 504462; in the data active means inhibition above about 40%
HTRA1 inh = HTRA1 (human) protease inhibition. AID 504803. Q92743. 340,000 tested, 0.5% active. recombinant HTRA1, FP-rhodamine activity-based probe, fluorescence polarization. inhibition, % at 5.96 µM; in the data active means inhibition above about 36%;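 further: 0% = enzyme with DMSO and 100% = wells lacking enzyme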
TCR CD3 inh = human TCR-CD3 binding inhibition; AID 651800; inhibition, % at 9.4 µM; TAMRA-labeled TCR probe fluorescence, biochemical; 360,000 tested, 0.37% active; in the data active means inhibition above about 19%;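 further: recombinant mutant TCR 2C K166C tagged with TAMRA read by polarization; 0% = receptor in buffer alone and 100% = receptor with positive control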
SIAE primary = human SIAE inhibition, primary screen; Q9HAT2; SIAE FP-Rh probe binding, fluorescence polarization; inhibition, % at 9.66 µM; 370,000 tested, 0.69% active;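 active means inhibition above a cutoff: mean of compounds within the control limits plus 3 SD of those, cut at about 17% in these data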;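 further: 0% = plate median of compound wells and 100% = probe without SIAE protein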
PRMT1 inh = PRMT1 (human) inhibition, primary screen | AID 652257 | inhibition, % at 2.79 µM | 370,000 tested, 1.3% active | recombinant PRMT1, activity-based probe fluorescence polarization | Q99873;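 active means inhibition above about 21% made by adding two undisclosed values, limit read from the data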
HTRA1 inh conf = HTRA1 (human) inhibition, confirmation. inhibition, % at 5.96 µM. 1,600 tested, 66% active. recombinant HTRA1, FP-rhodamine activity-based probe, fluorescence polarization. shares compounds with HTRA1 inh;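 active means mean inhibition over three repeats above a set limit taken from the earlier primary screen, cut at about 37% in these data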;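 further: 0% = HTRA1 with DMSO and 100% = wells lacking HTRA1; inhibitors block probe binding so polarization drops and inhibition rises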
An asterisk follows results filed as active; . = no result shown.

SMILES	ABHD4 inh	ATG4B inh	HTRA1 inh	TCR CD3 inh	SIAE primary	PRMT1 inh	HTRA1 inh conf
O=S1(=O)c2c(cccc2N2CCC[C@@H]2CO)O[C@@H]2CCN1C2	2	.	.	.	9	1	.
O=[N+]([O-])c1ccc(NC(c2ccccc2)c2ccc3cccnc3c2O)cc1 (centres undefined)	7	5	36*	-3	6	3	40*
Cc1cccc(C)c1NC(=S)NCCc1ccc(O)c(O)c1	15	9	48*	2	9	10	109*
Oc1ccccc1C=NNC(=S)Nc1ccc(F)cc1	9	4	45*	12	6	-6	46*
Cc1ccc(C(c2cc(Cl)c3cccnc3c2O)N2CCN(C)CC2)cc1 (centres undefined)	.	-5	57*	.	.	.	70*
COc1ccc(NC(=O)CC2Nc3cccc4cccc(c34)NC2=O)cc1 (centres undefined)	18	-5	52*	3	2	3	9
COc1c(O)c(O)c2oc(-c3ccccc3)cc(=O)c2c1OC	8	-8	46*	-2	1	12	60*
COc1ccc(C=NNC(=O)Cc2cc(=O)[nH][nH]2)c(OC)c1	7	.	.	.	3	2	.
CCOC(=O)COn1c(=O)c(-c2ccc(F)cc2)[n+]([O-])c2ccccc21	1	-12	8	7	7	0	.
Oc1ccccc1NCC(O)Cn1ccc2ccccc21 (centres undefined)	27	-2	54*	0	10	8	21
Cc1ccc(C2C3CSCC=C3C(C#N)=C(N)C2(C#N)C#N)cc1 (centres undefined)	10	-12	-11	4	2	19	.
NC(=Nc1nc(-c2ccccn2)cc2ccccc12)c1ccccn1	7	4	69*	-3	-1	-1	78*
Cc1cccc(N2CCN(c3ccc(NC(=O)/C=C(/C(=O)O)c4ccccc4)cc3)CC2)c1	24	-3	49*	5	8	1	41*
Oc1c(Br)cc(Br)c2cccnc12	28	9	58*	-6	27*	0	59*
O=C1CCCC2=C1C(c1ccc(O)c(O)c1)Nc1ccc3ncccc3c12 (centres undefined)	10	6	40*	12	-10	34*	67*
COC(=O)c1ccc(Cn2ccc3ccc(-c4ccc5ccn(C(=O)c6ccccc6)c5c4)cc32)cc1	2	.	.	.	-3	1	.
O=C(O)CCNc1cc(N2CCN(C(=O)c3ccco3)CC2)c2noc3c2c1C(=O)c1ccccc1-3	49*	22	46*	34*	30*	25*	7
COc1ccc2c(c1)NC(C)(C)C=C2C	14	5	46*	4	11	4	5
Cc1ccc(S(=O)(=O)/N=C2\C=C(Nc3ccc(O)cc3)C(=O)c3ccccc32)cc1	.	17	88*	.	.	.	77*
CN1CCN(C(c2ccccn2)c2cc(Cl)c3cccnc3c2O)CC1 (centres undefined)	11	-4	39*	-6	11	3	66*
O=C(C1CC1)n1ccc2ccc(-c3ccc4ccn(Cc5ccccc5)c4c3)cc21	-1	.	.	.	1	1	.
Cc1ccc(/C=C2/SC(=O)NC2=S)o1	.	9	40*	.	.	.	18
CCCCN(Cc1nc2ccccc2c(=O)[nH]1)C(=O)c1nn(C)c(=O)c2ccccc12	0	-4	85*	0	-2	5	0
Cc1ccc(NC(=S)NCC2CCN(C(C)c3ccccc3)C2)cc1 (centres undefined)	3	28	-10	4	8	-1	.
O=C(NCCc1ccccc1)OCc1cn(Cc2c(F)cccc2F)nn1	3	.	.	.	-1	1	.
Nn1c(SCC(=O)Nc2ccccc2-c2ccccc2)nnc1-c1cc(-c2ccc(Cl)cc2)n[nH]1	-21	.	.	.	-10	1	.
CN1C(=O)C(=O)N(CC(=O)Nc2ccccc2OC(F)F)C1=O	-4	-8	8	-6	2	-1	.
O=C(c1cc(-c2ccccc2)on1)N1CCC(Oc2cccnc2)CC1	6	.	.	.	1	-2	.
